pIC50: −log10 of the molar value. Values joined by “and” are separate entries in the source; they are usually repeats but may differ in a detail not shown here. Equal entries are not always repeated.
Columns and labels:
[1] = test system: amastigote stages of Leishmania major; conditions: cited from earlier work
MDA-MB-231 = experiment: MTT cell viability, MDA-MB-231; type: cell-based, human; conditions: 25 μM
HEPG2 = experiment: MTT cell viability, HEPG2; type: cell-based, human; conditions: 25 μM
[2] = test system: intracellular amastigotes of L. amazonensis RFP; type: cell-based, Leishmania amazonensis; conditions: for antileishmanial activity on amastigotes (in words): L. amazonensis intracellular amastigotes, up to 100 μM
Summary of the method: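 BALB/c peritoneal macrophages (3% thioglycolate-elicited), adherent, infected 10:1 with stationary-phase RFP-transfected L. amazonensis IFLA/BR/67/PH8 promastigotes. After 4 h, wash, then compound 12.5–100 μM for 72 h at 33 °C, 5% CO2. Lysis in deionized water, fluorescence Ex 540/Em 600 nm. IC50 from mean of three independent experiments.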

[3] = test system: L. amazonensis promastigotes; experiment: Antileishmanial activity against promastigotes of L. amazonensis; type: cell-based, Leishmania amazonensis; conditions: for antileishmanial activity on promastigotes (in words): L. amazonensis promastigotes, up to 100 μM; for pIC50: Leishmania amazonensis, 72 h, read-out: Promastigotes IC50, L. amazonensis promastigotes, MTT, 72 h, 6.25–100 μM
Summary of the method: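 Log-phase promastigotes at 2 × 10^6 cells/mL exposed to compound 6.25–100 μM for 72 h at 25 °C. MTT (5 mg/mL solution) added for 4 h, absorbance read at 570 nm. Viability is expressed relative to untreated parasites. IC50 from three independent experiments; miltefosine was the reference.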

Cc1ccc(-c2c(-c3ccccc3)nc3ccccn23)cc1 [Compound 2, 2-phenyl-3-(p-tolyl)imidazo[1,2-a]pyridine]
pIC50 [1]: 5.40

CC(C)(C)CC(C)(C)Nc1c(-c2cccnc2)nc2ncccn12 [Compound 25, 2-(pyridin-3-yl)-N-(2,4,4-trimethylpentan-2-yl)imidazo[1,2-a]pyrimidin-3-amine]
cytotoxicity on MDA-MB-231 (in words) (MDA-MB-231): no any significant cytotoxicity | cytotoxicity on HEP-G2 (in words) (HEPG2): no any significant cytotoxicity | antileishmanial activity on amastigotes (in words) [2]: evaded the activity | antileishmanial activity on promastigotes (in words) [3]: evaded the activity

CCCCc1nc2ncccn2c1NC(C)(C)CC(C)(C)C [Compound 27, 2-butyl-N-(2,4,4-trimethylpentan-2-yl)imidazo[1,2-a]pyrimidin-3-amine]
antileishmanial activity on amastigotes (in words) [2]: moderate activity | antileishmanial activity on promastigotes (in words) [3]: moderate activity

CC(C)(C)CC(C)(C)Nc1c(-c2ccc3c(c2)OCO3)nc2ncccn12 [Compound 14, 2-(benzo[d][1,3]dioxol-5-yl)-N-(2,4,4-trimethylpentan-2-yl)imidazo[1,2-a]pyrimidin-3-amine]
pIC50 [3]: 4.34

CC(C)(C)CC(C)(C)Nc1c(-c2cccs2)nc2ncccn12 [Compound 26, 2-(thiophen-2-yl)-N-(2,4,4-trimethylpentan-2-yl)imidazo[1,2-a]pyrimidin-3-amine]
antileishmanial activity on amastigotes (in words) [2]: showed an effect on L. amazonensis amastigotes only

CC(C)(C)CC(C)(C)Nc1c(-c2cccc(C#N)c2)nc2ncccn12 [Compound 24, 3-(3-((2,4,4-trimethylpentan-2-yl)amino)imidazo[1,2-a]pyrimidin-2-yl)benzonitrile]
cytotoxicity on MDA-MB-231 (in words) (MDA-MB-231): no any significant cytotoxicity | cytotoxicity on HEP-G2 (in words) (HEPG2): no any significant cytotoxicity | Selectivity Index ([2]; SI: CC50 in peritoneal macrophages/IC50 in intracellular amastigotes): 10 and > 10 | pIC50 [3]: > 5.00

CC(C)(C)CC(C)(C)Nc1c(-c2cccc([N+](=O)[O-])c2)nc2ncccn12 [Compound 23, 2-(3-nitrophenyl)-N-(2,4,4-trimethylpentan-2-yl)imidazo[1,2-a]pyrimidin-3-amine]
antileishmanial activity on amastigotes (in words) [2]: did not show any biological activity | antileishmanial activity on promastigotes (in words) [3]: did not show any biological activity

CC(C)(C)CC(C)(C)Nc1c(-c2ccccc2)nc2ncccn12 [Compound 18, 2-phenyl-N-(2,4,4-trimethylpentan-2-yl)imidazo[1,2-a]pyrimidin-3-amine]
cytotoxicity on MDA-MB-231 (in words) (MDA-MB-231): no any significant cytotoxicity | cytotoxicity on HEP-G2 (in words) (HEPG2): no any significant cytotoxicity

COc1ccc(-c2nc3ncccn3c2NC(C)(C)CC(C)(C)C)cc1O [Compound 22, 2-methoxy-5-(3-((2,4,4-trimethylpentan-2-yl)amino)imidazo[1,2-a]pyrimidin-2-yl)phenol]
cytotoxicity on MDA-MB-231 (in words) (MDA-MB-231): no any significant cytotoxicity | cytotoxicity on HEP-G2 (in words) (HEPG2): no any significant cytotoxicity | antileishmanial activity on amastigotes (in words) [2]: not tolerated for the antileishmanial activity | antileishmanial activity on promastigotes (in words) [3]: not tolerated for the antileishmanial activity

CCCCCCCCc1nc2ncccn2c1NC(C)(C)CC(C)(C)C [Compound 28, 2-octyl-N-(2,4,4-trimethylpentan-2-yl)imidazo[1,2-a]pyrimidin-3-amine]
antileishmanial activity on amastigotes (in words) [2]: moderate activity | antileishmanial activity on promastigotes (in words) [3]: moderate activity

Source: paper PMC10621021 (ACS Omega, 2023)
